XBP1 UPR activ – activators of adaptive XBP1 UPR arm, primary screen, cell-based, CHO-XBP1 luciferase reporter, luminescence, uHTS | activation, % at 20 µM | IRE1-XBP1 UPR activation; percent of tunicamycin response, DMSO as zero | AID 463104, 2010 | 330,000 compounds, 0.33% hits;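 active = versus positive control, 20 µM dose yields 30% or more activation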;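 also: 100% = tunicamycin at 10 µg/mL and 0% = DMSO only wells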
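Material – CHO cell line with stable XBP1 luciferase reporter · Buffer or medium – F12 plus 10% FBS · Compound – single point, 20 µM final compound, 1% DMSO · Schedule – 16-18 h cell attachment at 37 °C, then 6 h compound exposure · Signal – Steady-Glo luminescence read · Benchmarks – high control tunicamycin 10 µg/mL final, low control DMSO vehicle only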
NS3 helicase inh – inhibitors of HCV NS3 helicase, primary screen, biochemical, Cy5 molecular beacon fluorescence. Hepatitis C virus NS3 helicase. NS3 helicase DNA unwinding. inhibition, % at 10.9 µM. 290,000 compounds, 0.56% hits;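 active = inhibition above the mean of all tested compounds plus 3 SD, set per campaign, cut at about 35% in these data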;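 also: 0% = DMSO wells and 100% = thioflavine S control wells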
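Assay system – hepatitis C virus NS3 helicase domain fragment enzyme · Buffer or medium – MOPS pH 6.5, MgCl2, DTT, Tween20, BSA · Reagent – Cy5/quencher beacon DNA duplex and ATP to start · Compound – single 10.9 µM dose · Timing – 1 h at 25 °C · Technique – Cy5 beacon fluorescence read at start and 1 h · Measure – % inhibition of unwinding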
p97 ATPase inh – inhibitors of human p97 ATPase, primary screen, biochemical. inhibition, % at 8 µM. recombinant p97 ATPase, Kinase-Glo ATP luminescence, 3 h. Transitional endoplasmic reticulum ATPase (Homo sapiens), P55072. 220,000 compounds, 0.42% hits; in the data active = inhibition above about 15%;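 also: 0% = DMSO vehicle and 100% = wells lacking enzyme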
Target sequence (P55072 whole entry, looked up): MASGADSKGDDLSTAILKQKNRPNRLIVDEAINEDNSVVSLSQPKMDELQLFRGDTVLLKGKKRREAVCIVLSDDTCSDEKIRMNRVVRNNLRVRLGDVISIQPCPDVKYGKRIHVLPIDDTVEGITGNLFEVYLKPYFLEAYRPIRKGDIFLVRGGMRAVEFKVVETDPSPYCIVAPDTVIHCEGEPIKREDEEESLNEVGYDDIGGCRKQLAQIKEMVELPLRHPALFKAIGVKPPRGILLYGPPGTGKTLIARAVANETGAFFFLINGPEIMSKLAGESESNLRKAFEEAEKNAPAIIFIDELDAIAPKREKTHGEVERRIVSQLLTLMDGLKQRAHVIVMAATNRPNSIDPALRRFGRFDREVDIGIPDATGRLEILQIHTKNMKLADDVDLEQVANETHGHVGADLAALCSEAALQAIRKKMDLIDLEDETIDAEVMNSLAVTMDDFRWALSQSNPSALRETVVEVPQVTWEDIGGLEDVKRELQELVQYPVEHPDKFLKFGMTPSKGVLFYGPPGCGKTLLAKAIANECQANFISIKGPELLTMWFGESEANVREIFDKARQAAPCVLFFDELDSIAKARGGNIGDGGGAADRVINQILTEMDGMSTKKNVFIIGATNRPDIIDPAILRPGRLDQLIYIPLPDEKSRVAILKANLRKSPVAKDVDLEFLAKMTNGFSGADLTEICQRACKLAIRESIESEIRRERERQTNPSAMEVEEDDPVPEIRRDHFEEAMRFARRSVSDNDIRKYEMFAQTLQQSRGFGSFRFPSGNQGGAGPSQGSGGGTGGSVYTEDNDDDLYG
UPR CHOP act – activators of apoptotic CHOP UPR arm, primary screen, cell-based, CHO-CHOP luciferase reporter, luminescence, uHTS; UPR activation; percent of tunicamycin response over DMSO baseline; activation, % at 10 µM; 330,000 compounds, 0.34% hits; AID 449763, 2010;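 active = at 10 µM dose, activation of 40% or more, normalized to positive control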;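 also: 100% = tunicamycin at 10 µg/mL and 0% = DMSO alone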
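Evaluation: % reporter activation, DMSO baseline versus tunicamycin full activation; System: CHO-CHOP luciferase reporter cell line; Input: 500 cells/well; Incubation: 6 h compound treatment, 37 °C; Measured by: Steady-Glo luciferase luminescence; Dosing: one dose, 10 µM in 0.5% DMSO; Buffer or medium: F12 medium, 10% FBS; Benchmarks: positive tunicamycin 10 µg/mL, negative DMSO alone.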
PfM18AAP inh – PfM18AAP inhibitors, malaria aminopeptidase, primary screen, biochemical, QFRET, recombinant enzyme | M18 aspartyl aminopeptidase (Plasmodium falciparum 3D7) | H-Glu-NHMec fluorogenic cleavage | inhibition, % at 7.35 µM | 290,000 compounds, 1.2% hits;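 active = inhibition above the campaign mean inhibition over all tested compounds plus 3 SD, cut at about 28% in these data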;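 also: 0% = plate median of test compound wells and 100% = 2 mM ZnCl2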
CHOP inhibitor – inhibitors of CHOP promoter induction, primary screen, cell-based, unfolded protein response, luciferase reporter; inhibition, % at 10 µM; CHO-K1 CHOP-promoter luciferase, tunicamycin-induced, 15-18 h; 220,000 compounds, 3.8% hits;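 active = compounds that reduced the stress-induced luciferase reporter signal by more than about 70% of percent inhibition, limit read from the data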;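 also: 0% = tunicamycin plus vehicle and 100% = wells without tunicamycin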
An asterisk follows results filed as active; · = no result shown. This is a sample that favours compounds with a hit; in the whole collection about 4.5% have one here.

SMILES	XBP1 UPR activ	NS3 helicase inh	p97 ATPase inh	UPR CHOP act	PfM18AAP inh	CHOP inhibitor
Cc1nc2c(s1)sc1ccccc12	0.9	3.6	0.9	2.9	6.0	34.4
Nc1c(N=Nc2cccc(Cl)c2)c(=O)[nH]n1-c1ccccc1	2.5	1.1	2.4	4.1	-2.6	72.3*
COc1ccc(C(=O)N/N=C\c2coc3ccccc3c2=O)cc1	-3.2	3.2	6.3	0.6	20.4	12.4
COC(Cn1c(-c2cccc(S(=O)(=O)N(C)C)c2)n[nH]c1=S)OC	-1.9	3.5	4.5	-2.2	30.9*	6.9
CC(C)(C)n1nc(-c2ccc(F)cc2)c2c(N)ncnc21	15.3	-11.2	3.7	-4.6	4.8	42.3
O=C(O)COc1ccccc1/C=C1\SC(=S)N(NC(=O)c2ccccc2O)C1=O	-1.3	·	·	-0.5	·	·
COc1ccccc1NC(=O)CC1S/C(=N/N=C(\C)C2CCCCC2)NC1=O (stereo unspecified)	-3.4	-12.7	·	1.0	-12.2	·
CCOC(=O)c1cc2sccc2n1CC(=O)OC(C)C	-2.0	2.5	1.7	-3.0	1.8	15.6
Cc1cccc(N2CC(C(=O)Nc3ccc(S(=O)(=O)Nc4nccs4)cc3)CC2=O)c1C (stereo unspecified)	-6.5	-5.6	·	0.9	8.1	·
COc1cc(/C=C2\SC(=Nc3ccc(O)cc3)NC2=O)cc(OC)c1OC	10.2	17.1	4.0	2.6	-16.7	-53.7
C[C@@H]1O[C@@H](OC[C@@H]2O[C@H](Oc3c(-c4ccc(O)cc4)oc4cc(O)cc(O)c4c3=O)[C@@H](O)[C@H](O)[C@H]2O)[C@H](O)[C@H](O)[C@H]1O	-0.5	·	·	-0.6	·	·
CC(=O)Nc1ccc(N/C=C(\C=O)c2nc3ccccc3o2)cc1	-3.2	-8.9	5.8	1.5	4.5	-24.3
COc1cccc(CNC(=O)c2ccc(Cl)c(NC3=NC4CS(=O)(=O)CC4S3)c2)c1 (stereo unspecified)	2.6	-0.4	·	1.9	-3.6	·
CCN1CCN(C(=S)Nc2ccc(Cl)c(Cl)c2)CC1	1.6	-19.5	3.2	-0.5	-0.2	25.8
Cc1ccc(-c2nc3cc(C)ccc3o2)cc1	-13.4	-0.7	4.1	-8.5	9.0	66.6
Cc1ccc(S(=O)(=O)N2CCN(CC(=O)N/N=C/c3ccc(C)o3)CC2)cc1	0.9	-0.4	-1.1	-1.4	0.5	1.9
COc1nnc(-c2ccc(N3CCOCC3)c(NC(=O)C3CCCCC3)c2)c2ccccc12	1.0	1.7	-3.3	1.1	-7.8	27.6
NC(=O)c1ccc(NC(=O)COC(=O)CCN2C(=O)c3ccccc3C2=O)cc1	-0.9	·	·	-0.7	·	·
Cc1cc(C)cc(NC(=O)N2CCC(c3nc4ccccc4o3)CC2)c1	-2.9	-2.3	-2.5	0.3	-8.8	74.3*
O=C(NCCc1ccco1)c1cc(COc2cccc(C(F)(F)F)c2)on1	-4.6	19.1	·	0.6	-12.3	·
O=S(=O)(NC12CC3CC(CC(C3)C1)C2)c1ccc(F)cc1	0.1	-2.0	-5.3	-1.8	1.9	72.0*
CCCCCCCn1c(=O)c(C(=O)OC)c(N)c2ccccc21	0.5	-2.9	-3.0	8.1	-4.6	72.8*
CCOC(=O)c1cc2c3ccccc3n(CC)c2nc1N	3.7	7.2	-5.3	-3.2	-24.0	73.3*
Cn1c(=O)c2c(ncn2CCOc2cccc(Br)c2)n(C)c1=O	-1.3	6.3	·	1.1	0.9	·
CCOC(=O)c1c(NC(=S)N2CCN(C)CC2)sc2c1CCN(C(=O)OCC)C2	2.1	-34.8	-2.9	7.2	-2.2	-3.5
SMILES	XBP1 UPR activ	NS3 helicase inh	p97 ATPase inh	UPR CHOP act	PfM18AAP inh	CHOP inhibitor
C/C(=N\NC(=O)c1c[nH]c2ccccc12)c1ccccn1	-1.0	-4.8	2.1	-2.1	-78.7	59.2
Cn1c(=O)c2c(nc(SCCCO)n2Cc2ccccc2Cl)n(C)c1=O	-0.7	4.5	0.8	-1.3	-6.3	15.4
CCOC(=O)c1c(-c2ccccc2)csc1NC(=O)C1CCCO1 (stereo unspecified)	3.8	-1.3	0.7	0.3	13.2	82.7*
COc1ccc(NC(=O)CN(C)C(=O)c2ccc(NS(=O)(=O)c3ccc(F)cc3)cc2)cc1	-1.0	·	·	0.3	·	·
Cn1c(/C=N/NC(=O)c2ccccc2Br)nc2ccccc21	-2.8	-0.8	-4.5	-2.5	-4.2	83.9*
O=C(NC1CCCCC1)C(c1cccnc1)N(C(=O)CCl)c1cccc(Cl)c1 (stereo unspecified)	-6.0	-79.4	5.5	9.4	-0.5	109.3*
CCn1c(SCc2nc3sc(C(=O)O)c(C)c3c(=O)[nH]2)nc2ccccc21	-5.9	7.3	12.3	-4.6	33.0*	-10.7
Cc1ccc(CSc2nnc(-c3ccc(NS(=O)(=O)c4ccccc4)cc3)o2)cc1	-4.0	12.0	-1.2	2.2	-7.2	71.0*
CCCCCc1ccc(S(=O)(=O)NCCc2ccncc2)cc1	0.0	-2.5	-2.5	-0.6	-6.6	72.3*
Cc1ccc(Nc2nc(CSc3n[nH]c(N)n3)cs2)cc1	0.0	-8.2	2.6	7.3	28.9*	-6.2
CC1(C)CC(=O)C2=C(C1)OC(N)=C(C#N)[C@@H]2c1ccccc1[N+](=O)[O-]	-0.9	7.4	11.6	-0.9	29.0*	0.1
CCn1cc(C(=O)O)c(=O)c2cc(F)c(N3CCN(S(=O)(=O)c4ccc(Br)cc4)CC3)cc21	12.0	4.4	5.1	6.6	-6.0	76.5*
O=C1/C(=C/c2ccccc2)CCCc2ccccc21	2.2	-0.5	4.4	2.7	-2.7	89.2*
CCc1noc(C)c1C(=O)NCCc1ccc(Cl)cc1	1.1	·	·	1.2	·	·
CN(C)S(=O)(=O)c1cccc(-c2csc(=Nc3ccccc3)n2CCCN2CCOCC2)c1	0.9	-47.9	-7.8	1.1	-4.1	18.8
O=C(CSc1nnnn1-c1cccc2ccccc12)Nc1ccc(N2CCOCC2)c(Cl)c1	0.6	-9.7	-1.4	-2.9	-3.0	71.0*
Cc1nc(Nc2ccccc2)sc1-c1ccccc1	0.1	-4.4	0.5	6.6	-4.8	70.4*
CCOC(=O)C1CCCN(c2nc3ccccc3nc2C(C#N)C(=O)NCc2ccccc2)C1 (stereo unspecified)	-3.8	1.5	-3.8	-1.5	-8.2	74.5*
CCOC(=O)C1=C(COC(=O)c2ccc(Br)o2)NC(=O)NC1C (stereo unspecified)	-3.9	6.5	·	1.3	1.4	·
CCOc1ccc(CN(C)C(=O)[C@H](Cc2ccccc2)NC(=O)OCc2ccccc2)cc1OC	-0.7	-18.2	·	1.8	1.4	·
OC(COC(c1ccc(Cl)cc1)c1ccc(Cl)cc1)CN1CCc2ccccc2C1 (stereo unspecified)	1.7	-74.3	-6.2	-1.8	4.0	90.2*
